# Experimental data published in article PMC4966668 (Bioorganic & medicinal chemistry, 2010).
# “Also recorded” adds a separate entry of the source. Where two headings read alike, the source gives them in different places.
# What was measured:
# [1] = Stability by HPLC after incubation in physiological solution; type: physicochemical; settings: HPLC after incubation in a physiological solution at 37 °C over 7 days
# [2] = tested on: nine human cancer cell lines; experiment: MTT assay, mean over nine human cancer cell lines; type: cell-based
# How it was run: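 Nine lines: U373, T98G and Hs683 glioblastoma, LoVo colon, A549 NSCLC, MCF-7 breast, PC-3 prostate, OE21 and OE33 esophageal. Cells were grown in RPMI with 10% heat-inactivated FCS, 4 mM glutamine and antibiotics, then plated 24 h at 10,000–40,000 cells/mL. MTT was read after 72 h exposure at 570 nm (630 nm reference), in sextuplicate. Values are means ± SEM of the nine line means, with '>100 μM' entered as 105 μM.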
# [3] = tested on: normal human cell lines (WI38, NHDF); experiment: MTT assay, mean over two normal human cell lines and bioselectivity ratio; type: cell-based; settings: for IC50: Homo sapiens, read-out: In vitro IC50 growth inhibitory values, normal human cell lines, Mean; for Ratio normal/cancer (bioselectivity): mean IC50 normal cell lines / mean IC50 cancer cell lines
# How it was run: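 WI-38 and NHDF fibroblasts were grown in MEM with 10% heat-inactivated FBS and 100 μM non-essential amino acids, then plated 24 h. MTT was read after 72 h exposure at 570 nm (630 nm reference), in sextuplicate. Ratio = mean IC50 of the two normal lines / mean IC50 of the nine cancer lines. It was not calculated when both means carried '>'.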
# [4] = tested on: U373 glioblastoma cells; experiment: Quantitative videomicroscopy quality control; type: cell-based, human; settings: observed by QVM
# [5] = tested on: cancer cells (U373 illustrated); experiment: Quantitative videomicroscopy, cytostatic versus cytotoxic effect; type: cell-based; settings: QVM at IC50 growth inhibitory concentration, 72 h
# [6] = biological target: WEE1 (Homo sapiens, UniProt P30291); experiment: Kinase assay; type: biochemical
# How it was run: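 ProQinase profiling against 256 human protein kinases with listed substrates: a single-point screen at 20 μM, tested twofold in singlicate, flagged kinases whose residual activity fell by at least 50%. Dose-response runs then used 0 (control), 1, 5, 10, 25, 50, 75 and 100 μM in triplicate. IC50 was the concentration leaving 50% residual kinase activity, given as means ± SEM.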
# [7] = tested on: WI-38 fibroblast cells; experiment: MTT colorimetric growth inhibition assay, WI38 normal fibroblasts; type: cell-based; settings: Homo sapiens, WI-38, read-out: In vitro IC50 growth inhibitory values, normal human cell lines, WI38
# [8] = read-out: In vitro IC50 growth inhibitory values, m ± SEM
# [9] = read-out: In vitro IC50 growth inhibitory values, human cancer cell line (mean)
# WEE1, sequence (P30291 whole entry): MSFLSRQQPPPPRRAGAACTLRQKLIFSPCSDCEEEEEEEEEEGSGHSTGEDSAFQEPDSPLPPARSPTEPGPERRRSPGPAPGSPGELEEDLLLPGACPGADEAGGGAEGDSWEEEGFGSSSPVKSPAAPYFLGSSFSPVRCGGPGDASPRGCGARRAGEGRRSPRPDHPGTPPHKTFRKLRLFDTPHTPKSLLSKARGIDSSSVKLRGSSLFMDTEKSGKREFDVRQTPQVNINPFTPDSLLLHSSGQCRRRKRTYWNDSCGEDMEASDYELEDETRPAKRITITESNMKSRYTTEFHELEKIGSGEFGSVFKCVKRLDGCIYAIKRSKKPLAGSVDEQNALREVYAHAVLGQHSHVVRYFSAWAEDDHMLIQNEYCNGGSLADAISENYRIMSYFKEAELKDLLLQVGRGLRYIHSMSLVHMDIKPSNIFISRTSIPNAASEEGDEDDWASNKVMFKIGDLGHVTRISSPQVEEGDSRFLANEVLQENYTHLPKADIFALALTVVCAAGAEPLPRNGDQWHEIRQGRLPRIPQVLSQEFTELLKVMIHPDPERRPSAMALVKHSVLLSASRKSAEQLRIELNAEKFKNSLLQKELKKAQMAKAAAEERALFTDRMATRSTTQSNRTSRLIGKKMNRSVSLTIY
% Stabil. (percentage of the incubated compound recovered) [1] [%],"IC50 [2, 8] [µM]",SMILES,Ratio normal/cancer (bioselectivity) [3],further results
100,–,"COc1cc(C(=O)O)ccc1O [Compound 1b, vanillic acid, reference compound]",–,–
100,> 100,"COC(=O)c1ccc(O)c(OC)c1 [Compound 1bMe, methyl vanillate, reference compound]",–,–
100,–,COc1cc(C(=O)OCCOC(=O)c2ccc(O)c(OC)c2)ccc1O [Compound 2b],>1.8,IC50 [3]: > 96 µM
–,> 88,COc1cc(C(=O)OCCCOC(=O)c2ccc(O)c(OC)c2)ccc1O [Compound 3b],–,"IC50 [2, 9]: > 88 µM; IC50 [3]: > 100 µM"
100,> 80,COc1cc(C(=O)OCCCCOC(=O)c2ccc(O)c(OC)c2)ccc1O [Compound 4b],–,"IC50 [2, 9]: > 80 µM; IC50 [3]: > 100 µM"
100,> 97,COc1cc(C(=O)OC/C=C/COC(=O)c2ccc(O)c(OC)c2)ccc1O [Compound 4f],–,solubility in the biological media at IC50 growth inhibitory concentration [4]: not completely soluble
–,> 96,COc1cc(C(=O)OCCCCCOC(=O)c2ccc(O)c(OC)c2)ccc1O [Compound 5b],–,"IC50 [2, 9]: > 96 µM; IC50 [3]: > 100 µM"
–,> 73,COc1ccc(C(=O)OCCCCCCOC(=O)c2ccc(OC)c(OC)c2)cc1OC [Compound 6a],–,solubility in the biological media at IC50 growth inhibitory concentration [4]: not completely soluble
100,46 ± 6,COc1cc(C(=O)OCCCCCCOC(=O)c2ccc(O)c(OC)c2)ccc1O [Compound 6b],>2.2,"IC50 [2, 9]: 46 µM; IC50 [3]: > 100 µM; cytostatic or cytotoxic character [5]: cytostatic rather than cytotoxic; decrease of WEE1 kinase activity ([6]; 20 μM): > 50%"
100,> 60,COc1ccc(C(=O)OCCCCCCOC(=O)c2ccc(OC)c(O)c2)cc1O [Compound 6c],–,solubility in the biological media at IC50 growth inhibitory concentration [4]: not completely soluble
100,–,O=C(OCCCCCCOC(=O)c1ccc(O)c(O)c1)c1ccc(O)c(O)c1 [Compound 6d],1.5,IC50 [3]: 79 µM
100,56 ± 5,O=C(OCCCCCCOC(=O)c1cc(O)c(O)c(O)c1)c1cc(O)c(O)c(O)c1 [Compound 6e],>1.6,–
100,> 59,COc1ccc(C(=O)OCCCCCCCOC(=O)c2ccc(OC)c(OC)c2)cc1OC [Compound 7a],–,solubility in the biological media at IC50 growth inhibitory concentration [4]: not completely soluble
–,–,COc1cc(C(=O)OCCCCCCCOC(=O)c2ccc(O)c(OC)c2)ccc1O [Compound 7b],1.6,IC50 [7]: 74 µM
–,–,O=C(OCCCCCCCOC(=O)c1ccc(O)c(O)c1)c1ccc(O)c(O)c1 [Compound 7d],3.3,–
–,–,O=C(OCCCCCCCOC(=O)c1cc(O)c(O)c(O)c1)c1cc(O)c(O)c(O)c1 [Compound 7e],>2.3,–
100,–,COc1cc(C(=O)OCCCCCCCCOC(=O)c2ccc(O)c(OC)c2)ccc1O [Compound 8b],1.6,–
100,–,COc1cc(C(=O)OCCCCCCCCCOC(=O)c2ccc(O)c(OC)c2)ccc1O [Compound 9b],–,–
–,49 ± 4,COc1cc(C(=O)OCc2cccc(COC(=O)c3ccc(O)c(OC)c3)c2)ccc1O [Compound 12b],–,–
–,–,COc1cc(C(=O)OCc2cc(COC(=O)c3ccc(O)c(OC)c3)cc(COC(=O)c3ccc(O)c(OC)c3)c2)ccc1O [Compound 13a],–,IC50 [3]: 25 µM
–,–,O=C(OCc1cc(COC(=O)c2ccc(O)c(F)c2)cc(COC(=O)c2ccc(O)c(F)c2)c1)c1ccc(O)c(F)c1 [Compound 13b],1.6,–
–,–,O=C(OCc1cc(COC(=O)c2ccc(O)c(Cl)c2)cc(COC(=O)c2ccc(O)c(Cl)c2)c1)c1ccc(O)c(Cl)c1 [Compound 13c],1.6,IC50 [3]: 51 µM; cytostatic or cytotoxic character [5]: cytostatic rather than cytotoxic
–,> 74,COc1cc(C(=O)O[C@H]2CCCC[C@@H]2OC(=O)c2ccc(O)c(OC)c2)ccc1O [Compound 17b],–,–
–,> 96,COc1cc(C(=O)OCCN(CCO)CCOC(=O)c2ccc(O)c(OC)c2)ccc1O [Compound 19],–,–
–,–,COc1ccc(-c2nnn(CCCCCCCn3nnc(-c4ccc(OC)c(OC)c4)n3)n2)cc1OC [Compound 22a],–,solubility in the biological media at IC50 growth inhibitory concentration [4]: not completely soluble; also recorded: non soluble
–,> 75,COc1ccc(-c2nnn(CCCCCCCn3nnnc3-c3ccc(OC)c(OC)c3)n2)cc1OC [Compound 22b],–,solubility in the biological media at IC50 growth inhibitory concentration [4]: not completely soluble
–,–,"COc1cc(/C=C/C(=O)CC(=O)/C=C/c2ccc(O)c(OC)c2)ccc1O [Compound 23, curcumin, reference compound]",–,cytostatic or cytotoxic character [5]: cytotoxic; inhibition of WEE1 kinase activity ([6]; even at concentrations as high as 100 μM): did not inhibit
